# An excerpt weighted towards active compounds, which were near 0.9% of everything screened.
# PolyA inh: inhibitors of polyadenylation in S. cerevisiae; activity score, % at 12 µM; S. cerevisiae SKY197-pL101 polyadenylation reporter, beta-gal luminescence; efflux-impaired pdr1/pdr3 knockout yeast; score 100 = 6 SD above DMSO; AID 1875; 300,000 compounds, 0.02% hits;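 active = lowest replicate activity score at least 50, where 100 means six control SD above control mean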;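 also: yeast exposed to compound for 9 h at 30 °C; higher score means more reporter readthrough which indicates perturbed polyadenylation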
# DDE Tn6 FP inh: inhibitors of Tn6 peptide binding to human fibrin DD(E); 370,000 compounds, 0.21% hits; P02675; Fibrin DD(E) TRITC-Tn6 fluorescence polarization displacement; inhibition, % at 8.3 µM;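 active = inhibition above a per-campaign cutoff: mean of compounds within control limits plus 3 SD, cut at about 15% in these data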;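 also: 0% = median of all compound wells on the plate and 100% = blocking peptide control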
# Target sequence (P02675 whole entry, looked up): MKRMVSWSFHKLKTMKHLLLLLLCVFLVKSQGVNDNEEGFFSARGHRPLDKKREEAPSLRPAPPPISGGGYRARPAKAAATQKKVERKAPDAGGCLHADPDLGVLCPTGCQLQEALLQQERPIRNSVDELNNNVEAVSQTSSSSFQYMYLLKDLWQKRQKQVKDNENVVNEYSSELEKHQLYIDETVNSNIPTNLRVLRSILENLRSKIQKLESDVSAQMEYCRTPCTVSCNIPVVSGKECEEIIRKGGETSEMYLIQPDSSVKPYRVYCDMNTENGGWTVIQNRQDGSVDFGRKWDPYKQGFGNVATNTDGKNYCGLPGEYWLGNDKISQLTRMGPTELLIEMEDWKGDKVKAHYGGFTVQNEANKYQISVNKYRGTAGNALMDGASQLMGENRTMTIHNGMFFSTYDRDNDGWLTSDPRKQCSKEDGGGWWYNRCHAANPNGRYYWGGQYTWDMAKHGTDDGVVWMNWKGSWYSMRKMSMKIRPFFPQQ
# DDE Tn7 FP inh: disrupts Tn7 cyclic peptide binding to fibrin D-Dimer-E complex; FP displacement of FITC-Tn7 peptide from fibrin DD(E); 0% = median of compound wells per plate; inhibition, % at 8.3 µM; 370,000 compounds, 0.13% hits;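 active = inhibition above the mean of compounds falling within the control limits plus 3 SD of them, cut at about 14% in these data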;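 also: 0% = plate median of compound wells and 100% = 10 µM Aha-Tn7 peptide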
#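 System: human fibrin DD(E); quantity: Fibrin-DD(E) at 2 µM final; also added: fluorescent Tn7 probe at 0.1 µM; compound dosing: single nominal test concentration of 8.3 µM per compound; schedule: 10 min preincubation, 3 h with tracer, room temperature; detection: fluorescence polarization of the labelled Tn7 tracer; repeats: one replicate per compound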
# SKN-1 inh: C. elegans SKN-1 inhibition; C. elegans VP596 Pgst-4::GFP/RFP ratio, acrylamide-induced, 24 h; inhibition, % at 21.8 µM; 360,000 compounds, 0.49% hits; AID 624304;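 active = interference check ratio from 0.5 to 1.5 plus GFP to RFP signal ratio inhibition reaching or exceeding a fixed threshold, cut at about 30% in these data, passing the limit was not always enough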
# DAGLB inhibitor: diacylglycerol lipase beta (human) inhibition; Q8NCG7; HEK293T DAGLB membrane lysate, EnzChek fluorogenic substrate; inhibition, % at 5.17 µM; 340,000 compounds, 0.059% hits; in the data active = inhibition above about 34%;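 also: 0% = enzyme with vehicle and 100% = wells lacking enzyme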
# MT1-MMP act inh: inhibitors of human MT1-MMP activation; HT1080 RFP-PRO-GFP cells, GFP/RFP ratio fluorescence, overnight; percent of plate control window, DMSO zero; GFP/RFP ratio change, % at 20 µM; 360,000 compounds, 0.061% hits; AID 651647;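 active = GFP/RFP ratio change of at least 30% with cell ATP level not reduced by more than half and red fluorescence within 50% of control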
#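 Assay system: HT1080 cells carrying an RFP-PRO-GFP reporter | Dosing: Single dose of 20 µM compound, 1% DMSO final | Incubation: Cells overnight before dosing, compound overnight, 37 °C, 5% CO2 | Evaluation: GFP/RFP fluorescence ratio | Control set: DMSO and RFP-L50D-GFP cell wells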
# Starred values were filed as active, the others as inactive; · = no result shown.
SMILES,PolyA inh,DDE Tn6 FP inh,DDE Tn7 FP inh,SKN-1 inh,DAGLB inhibitor,MT1-MMP act inh
CCN(CC)c1c2c(nc3ncnn13)CCCC2,·,3,-1,·,·,·
CCOC(=O)CSc1nc2ccccc2c(=O)n1CCN1CCOCC1,-2,-16,-4,36*,2,0
CC(/C=N/N1CCN(Cc2ccccc2)CC1)=C\c1ccccc1,-6,3,11,62*,-6,-1
CCOc1c2ccc(C(=O)NCc3ccc(OC(F)(F)F)cc3)cc2nn1CC,4,2,-3,27,-1,-3
Cc1ccc(Cl)c(N/C=C/C(=O)c2ccccc2)c1,-7,4,3,51*,-8,-6
O=C(COc1ccc([N+](=O)[O-])cc1Cl)N(C1CCCCC1)C1CCS(=O)(=O)C1 (centres undefined),·,0,7,11,0,-1
Cc1cc(C)nc(NS(=O)(=O)c2ccc(NC(=O)C3COc4ccccc4O3)cc2)n1 (centres undefined),12,-2,9,-4,·,-1
CCN1/C(=C/c2ccc3ccccc3[n+]2CCCS(=O)(=O)[O-])C=Cc2cc(C)ccc21,-11,4,2,39*,-4,58
O=C(O)c1cccc(C(=O)c2cccc3ccccc23)c1,2,3,-8,1,3,-2
COc1ccc(-c2nn(CC(=O)Nc3ccc(Cl)c(Cl)c3)c(=O)c3ccccc23)cc1,2,2,-2,39*,-3,0
COc1ccc(Nc2nnc(SCC(=O)/C=C3/N(C)c4ccccc4C3(C)C)s2)cc1,8,-1,0,37*,3,3
O=C(O)C1CCCCC1C(=O)NCCc1c[nH]c2ccccc12 (centres undefined),-11,9,3,37*,3,-3
COc1ccc(S(=O)(=O)Nc2ccc(S(=O)(=O)Nc3ccc(F)cc3)cc2)cc1C,1,-6,1,36*,-2,1
Fc1ccc(-c2nc(-c3cccs3)no2)cc1,-12,3,3,51*,-16,2
O=C(Nc1ccc(-c2noc(CCc3ccccc3)n2)cc1)c1ccco1,-17,-7,-10,44*,-5,-2
O=C(CNc1ccc(Br)cc1)c1ccccc1,-7,-7,0,36*,-2,-2
COc1ccc(-n2c(SCc3cccc4ccccc34)nnc2-c2ccccc2)cc1,·,-8,2,·,·,·
O=C(Nc1nc2ccccc2[nH]1)c1ccc([N+](=O)[O-])cc1,23,3,3,-4,1,-2
O=C(c1ccc(Br)o1)N1CCC(Cc2ccccc2)CC1,-9,4,-2,-4,-10,-2
C=CCN1[C@H](C#N)[C@@H](c2ccc(C#Cc3ccccc3OC)cc2)[C@H]1CO,·,-6,4,·,·,·
COc1ccc2c(c1)sc1nc(-c3ccccc3)cn12,-24,-9,-9,37*,-9,17
C=CCn1c(SCC(=O)c2ccc(F)cc2)nnc1-c1ccc(F)cc1,·,-7,0,·,·,·
CCOC(=O)CSc1nc2sc3c(c2c(=O)n1-c1ccccc1)CCN(C(C)C)C3,30,19*,4,1,-2,-4
c1csc(-c2ccc3ccccc3n2)c1,-16,-3,-3,43*,-4,-5
COc1cc(CNC2CCCC2)cc(Cl)c1OCc1ccc(F)cc1,1,8,-1,56*,-1,3
C=CCN(CC#Cc1ccc(C(F)(F)F)cc1)CC=C,·,3,2,·,·,·
O=C(O)c1ccccc1N/N=C/c1c(Sc2nnnn2-c2ccccc2)nc2ccccn2c1=O,-4,-8,-8,16,3,-15
CSc1nc(-c2ccco2)nn1C(=O)c1ccco1,-20,9,-2,19,-2,-1

# Compound activity: PubChem, several laboratories
